# Compound activity as filed in PubChem BioAssay.
# core dimer inh: inhibitors of HCV core protein dimerization, primary screen, biochemical, TR-FRET, high-throughput | TR-FRET GST/Flag-core106 dimerization, 1536-well | inhibition, % at 5 µM | hit rate 0.33% among 300,000 | AID 1899, 2009;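 active = inhibition above the mean of all tested compounds plus 3 SD, set per screening campaign, cut at about 45% in these data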
#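 System: GST/Flag-tagged HCV core106 proteins. Incubation: compound-protein-antibody incubation 4 h at 22.5 °C. Technique: HTRF with 340 nm excitation, 617/671 nm emission. Medium: KF-containing HEPES buffer, pH 7.45, DTT, CHAPS, BSA. Read-out: inhibition (%) from 671 over 617 nm ratio. Also added: Eu(K)-anti-GST 90 ng/mL plus XL665-anti-Flag 1 µg/mL.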
# AI-2 QS modul: Vibrio harveyi AI-2 quorum sensing modulators, primary screen, JMH597 strain, luminescence/OD600 ratio | hit rate 0.4% among 300,000 | Vibrio harveyi JMH597 AI-2 luminescence/OD600 ratio, 9 h; hits give low values; strain lacks LuxN and CqsS sensors; 0 = neutral-control median | activity change, % at 7.5 µM; in the data active = activity change below about -75%, passing the limit was not always enough; inconclusive = no clear call, values can overlap the other calls;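 also: luminescence divided by OD600 gain over 9 h not by final OD600 alone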
# HSF1 activator: HSF-1 activators, primary screen, NIH3T3-HGL cells, MG132 stress, luminescence, single point | NIH3T3-HGL HSF-1 luciferase reporter, 8 h; 100% = twice DMSO control signal | activation, % at 9 µM | hit rate 1.7% among 300,000 | AID 504408, 2011;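 active = mean replicate activation of at least 50% with a set share of replicates each reaching 50%; inconclusive = only one of those two conditions met; inactive = mean below 50% and too few replicates reaching it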;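 also: 0% = median of the neutral control wells and 100% = twice that signal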
# ALR inh: inhibitors of human ALR sulfhydryl oxidase, primary screen, biochemical, H2O2 detection, HRP-luminol luminescence, single point | purified ALR, DTT oxidation | hit rate 3.8% among 290,000 | AID 485317, 2010 | FAD-linked sulfhydryl oxidase ALR (Homo sapiens), P55789 | inhibition, % (test concentration not listed);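 active = mean replicate inhibition above about 79%, with every replicate also reaching it, limit read from the data; inconclusive = only one of the two criteria met; inactive = mean below limit and not every replicate reaching it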
# PHOSPHO1 inh: PubChem AID 1565. recombinant PHOSPHO1, absorbance phosphatase assay. inhibition, % at 13.3 µM. hit rate 1.1% among 290,000; in the data active = inhibition above about 60%
# Target sequence (Q8TCT1 whole entry, looked up): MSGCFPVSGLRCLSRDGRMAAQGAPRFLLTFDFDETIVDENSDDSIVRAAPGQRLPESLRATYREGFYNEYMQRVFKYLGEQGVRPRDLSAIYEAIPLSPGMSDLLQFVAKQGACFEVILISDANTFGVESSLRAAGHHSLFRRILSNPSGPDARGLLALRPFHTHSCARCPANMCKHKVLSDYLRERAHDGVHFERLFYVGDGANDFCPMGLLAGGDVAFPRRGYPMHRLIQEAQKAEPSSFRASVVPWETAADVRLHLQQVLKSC
# HSF1 inh: HSF1 inhibitors in luciferase reporter cells, primary screen, cell-based, NIH3T3, luminescence. activity change, negative = inhibition, % at 7.5 µM (by protocol). hit rate 0.77% among 300,000. NIH3T3-HGL HSE-luciferase, MG132-induced, luminescence 8 h; hits give low values;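 active = more than half of replicate wells show activity change below -50%, luminescence cut by over half; inconclusive = some wells, but at most half, below -50%; inactive = no replicate well below -50%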;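 also: luciferase reports HSF-1 transcriptional activity via heat shock element; 0% = median of DMSO wells and -100% = zero luminescence signal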
# JMH597 growth: Vibrio harveyi growth inhibition, confirmation, counter-screen for AI-2 quorum sensing project, JMH597 strain, OD600 absorbance; shares compounds with AI-2 QS modul; 9 h; lacks LuxN and CqsS sensors; growth inhibition, % at 7.5 µM; hit rate 1% among 750;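 active = every replicate shows growth inhibition above 50%; inconclusive = at least half, but not all, replicates pass that cutoff; inactive = fewer than half of replicates pass it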
# BB721 lum counter: luminescence inhibition in constitutive-on V. harveyi, confirmation, counter-screen for LuxS inhibitor project, strain BB721, luminescence readout. inhibition, % at 7.5 µM. hit rate 95% among 750. Vibrio harveyi BB721 luminescence, 9 h. shares compounds with AI-2 QS modul;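 active = inhibition above about 80% in every replicate, not just on average, limit read from the data; inconclusive = at least half of replicates past the limit, but not all; inactive = fewer than half of replicates past the limit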
# BB721 growth rt: growth inhibition of V. harveyi BB721, confirmation, cytotoxicity control for AI-2 quorum sensing inhibitors, strain BB721, absorbance OD600. shares compounds with AI-2 QS modul. Vibrio harveyi BB721 growth, 9 h. growth inhibition, % at 7.5 µM. hit rate 3% among 750;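 active = every replicate shows growth inhibition above 50%; inconclusive = at least half but not all replicates above 50% inhibition; inactive = under half of replicates above 50% inhibition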
# JMH597 AI-2 mod: Vibrio harveyi AI-2 signaling luminescence modulation – JMH597 strain, confirmation; Vibrio harveyi JMH597 AI-2 quorum sensing luminescence, 9 h; luxN and CqsS knockout, AI-2 only; hit rate 97% among 750; inhibition, % at 7.5 µM; shares compounds with AI-2 QS modul;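 active = every replicate shows more than 75% inhibition of signal versus neutral control wells; inconclusive = half to three quarters of replicates exceed 75% inhibition; inactive = fewer than half of replicates exceed 75% inhibition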
# Numbers without * were called inactive; ? = inconclusive; . = no result given. Hits are enriched below; roughly 6.8% of the tested compounds scored in any of these assays.
SMILES,core dimer inh,AI-2 QS modul,HSF1 activator,ALR inh,PHOSPHO1 inh,HSF1 inh,JMH597 growth,BB721 lum counter,BB721 growth rt,JMH597 AI-2 mod
COc1ccc(N2C(=O)CSC2c2ccc(F)cc2)cc1 (configuration not stated),-4.6,40.2,14.6,.,29.9,6.1,.,.,.,.
Cc1ccc(C(=O)N2CCN(S(=O)(=O)c3ccc(C(C)C)cc3)CC2)s1,4.7,41.9,4.7,-2.0,.,-5.5,.,.,.,.
Nc1c(S(=O)(=O)c2ccccc2)nnn1-c1ccccc1,13.8,-97.2*,-8.0,-0.4,7.4,-9.9,11.5,99.5*,-40.5,99.6*
O=C(OCC(=O)N1CCc2ccccc21)c1n[nH]c(=O)c2ccccc12,.,.,.,-0.1,.,.,.,.,.,.
Cc1ccc(S(=O)(=O)Nc2ccc(Nc3ccccc3)cc2)cc1,2.5,-97.3*,4.4,99.0*,-42.0,7.5,66.5,99.5*,27.2,99.6*
CC(COc1ccc(C(C)C)cc1)NC(=O)c1ccc(Br)o1 (configuration not stated),-1.3,-82.5*,4.8,-9.4,-6.7,-4.9,-15.9,88.2*,2.7,92.8*
CC1Cc2ccccc2N1C(=O)CSc1nnnn1C (configuration not stated),4.0,17.5,-10.7,-18.5,1.9,-5.8,.,.,.,.
Cc1ccc(CCC(=O)Nc2ccc(Cl)cc2)o1,-12.5,-86.6*,6.0,13.5,-2.4,1.8,23.5,91.3*,8.7,93.5*
COc1ccc(CNC(=S)Nc2ccc(F)c(Cl)c2)cc1,5.0,-84.1*,73.4*,-1.3,13.5,33.2,8.0,92.3*,21.0,92.0*
